Test results taken from ChEMBL document CHEMBL3822413, “Design, synthesis, and evaluation of water-soluble morpholino-decorated paclitaxel prodrugs with remarkably decreased toxicity” (Bioorg Med Chem Lett, 2016).
In brackets after ≈: the same amount, converted by molar mass. Activity calls are given as the source filed them. The rule behind the calls is not given here.

Experiments:
MCF7 [1] = test: Cytotoxicity against human MCF7 cells assessed as cell viability measured after 48 hrs by MTS assay; format: functional, cell-based; conditions: MCF7, 48 h
Method in brief: (§1)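 MCF-7 and HeLa cells seeded at 4×10^3 cells/well 24 h before treatment, then exposed to compounds for 48 h or 72 h. Viability measured by MTS assay and IC50 derived; top concentration tested 1 µM.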

[2] = Ratio of aqueous solubility of compound to aqueous solubility of paclitaxel; format: physicochemical; conditions: buffer
[3] = Chemical stability of the compound assessed as paclitaxel release in presence of FBS measured after 5 hrs by HPLC analysis; format: physicochemical; conditions: cattle
Method in brief: (§2)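 Compound solution added to fetal bovine serum (400 µl into 3600 µl) and incubated at 37 °C. At set time points, 100 µl aliquots were quenched with 300 µl acetonitrile and centrifuged 5 min at 10,000 rpm. Supernatant analysed by HPLC for intact prodrug and released paclitaxel.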

HeLa [4] = test: Cytotoxicity against human HeLa cells assessed as cell viability measured after 48 hrs by MTS assay; format: functional, cell-based; method in brief: as §1
MCF7 [5] = test: Cytotoxicity against human MCF7 cells assessed as cell viability measured after 72 hrs by MTS assay; format: functional, cell-based; conditions: MCF7, 72 h; method in brief: as §1
HeLa [6] = test: Cytotoxicity against human HeLa cells assessed as cell viability measured after 72 hrs by MTS assay; format: functional, cell-based; method in brief: as §1
[7] = Aqueous solubility of the compound; format: physicochemical
CCRF S-180 [8] = test: Antitumor activity against mouse S180 cells allografted in mouse assessed as tumor weight at 25 mg/kg, iv administered 4 time a day post 24 hrs of tumor implantation measured after 10 days (reference value: 7.35g); format: functional
Mus musculus [9] = test: Toxicity in mouse allografted with mouse S180 cells assessed as change in body weight at 25 mg/kg, iv administered 4 time a day post 24 hrs of tumor implantation measured after 10 days (reference value: -2.8%); format: organism-based, CCRF S-180; conditions: in vivo, 240 h
CCRF S-180 [10] = test: Antitumor activity against mouse S180 cells allografted in mouse assessed as tumor growth inhibition at 25 mg/kg, iv administered 4 time a day post 24 hrs of tumor implantation measured after 10 days; format: functional; conditions: CCRF S-180, iv, read-out: TGI
Mus musculus [11] = test: Acute toxicity in mouse allografted with mouse S180 cells at 60 mg/kg, iv administered 4 times per day post 24 hrs of tumor implantation measured after 24 hrs; format: organism-based, CCRF S-180; conditions: in vivo
[12] = Toxicity in mouse; format: organism-based; conditions: in vivo
Plasma = test: Metabolic stability in mouse plasma assessed as paclitaxel release at 37 degC in presence of dithiotheitol measured after 10 min; format: ADME, cell-free
Method in brief: (§3)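 Compound incubated in mouse plasma at 37 °C for up to 48 h. Remaining compound and released paclitaxel measured at intervals, expressed as detected concentration divided by total concentration. In a separate incubation, 10 mM dithiothreitol was added.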

Mus musculus [13] = test: Acute toxicity in mouse allografted with mouse S180 cells assessed as mouse survival at 90 mg/kg, iv administered 4 times per day post 24 hrs of tumor implantation; format: organism-based, CCRF S-180; conditions: in vivo
[14] = Metabolic stability in mouse plasma assessed as compound degradation at 37 degC measured after 10 hrs; format: ADME, cell-free; conditions: read-out: Drug degradation; method in brief: as §3
Mus musculus [15] = test: Toxicity in mouse allografted with mouse S180 cells assessed as mortality at 25 mg/kg, iv administered 4 time a day post 24 hrs of tumor implantation; format: organism-based, CCRF S-180; conditions: in vivo
Method in brief: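 S-180 cells were implanted subcutaneously in mice, 8 per group. Starting 24 h later, dosing was iv every other day for 4 doses, with dose expressed as paclitaxel-equivalent. Prodrug vehicle was 5% glucose. Paclitaxel was given in cremophor/ethanol (50%/50%) diluted 10-fold with 5% glucose. Vehicle controls received 5% glucose. Deaths were counted up to day 10.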

[16] = Chemical stability of the compound assessed as compound degradation in presence of FBS measured after 4 hrs by HPLC analysis; format: physicochemical; conditions: cattle; method in brief: as §2
HeLa [17] = test: Cytotoxicity against human HeLa cells at 1 uM by MTS assay; format: functional, cell-based; method in brief: as §1
[18] = Chemical stability of the compound assessed as paclitaxel release in presence of FBS measured after 4 hrs by HPLC analysis; format: physicochemical; conditions: cattle; method in brief: as §2
MCF7 [19] = test: Cytotoxicity against human MCF7 cells at 1 uM by MTS assay; format: functional, cell-based; method in brief: as §1

Row | SMILES | IC50 (MCF7 [1]) [nM] | Ratio [2] | Drug metabolism [3] | IC50 (HeLa [4]) [nM] | IC50 (MCF7 [5]) [nM] | IC50 (HeLa [6]) [nM] | solubility [7] [µg/mL] | Activity (CCRF S-180 [8]) [g] | Activity (Mus musculus [9]) [%] | inhibition in vivo at 25 mg/kg (CCRF S-180 [10]) [%] | Activity (Mus musculus [11]) | MTD [12] [mg/kg] | Drug metabolism (Plasma) | Survival (Mus musculus [13]) [weeks] | metabolised at 10 h [14] [%] | Activity (Mus musculus [15]) | Stability [16] | Activity (HeLa [17]) | Drug metabolism [18] | Activity (MCF7 [19])
1 | CC(=O)O[C@H]1C(=O)[C@@]2(C)[C@H]([C@H](OC(=O)c3ccccc3)[C@]3(O)C[C@H](OC(=O)[C@H](OC(=O)CCC(=O)NCCN4CCOCC4)[C@@H](NC(=O)c4ccccc4)c4ccccc4)C(C)=C1C3(C)C)[C@]1(OC(C)=O)CO[C@@H]1C[C@@H]2O | 4.23 | 2000 | metabolite_detected | 19.8 | 0.74 | 14.6 | 500 (≈ 469 µM) | – | – | – | – | – | – | – | – | – | – | – | – | –
2 | CC(=O)O[C@H]1C(=O)[C@@]2(C)[C@H]([C@H](OC(=O)c3ccccc3)[C@]3(O)C[C@H](OC(=O)[C@H](O)[C@@H](NC(=O)c4ccccc4)c4ccccc4)C(C)=C1C3(C)C)[C@]1(OC(C)=O)CO[C@@H]1C[C@@H]2O [PACLITAXEL] | 3.1 | – | – | 23.3 | 1.25 | 12.6 | – | 3.34 | -28.1 | 56 | Toxic | 30 | – | – | – | – | – | – | – | –
3 | CC(=O)O[C@H]1C(=O)[C@@]2(C)[C@H]([C@H](OC(=O)c3ccccc3)[C@]3(O)C[C@H](OC(=O)[C@H](OC(=O)OCCSSCC(=O)N[C@H](CC(=O)NCCN4CCOCC4)C(=O)NCCN4CCOCC4)[C@@H](NC(=O)c4ccccc4)c4ccccc4)C(C)=C1C3(C)C)[C@]1(OC(C)=O)CO[C@@H]1C[C@@H]2O | 7.45 | 20000 | – | 20.6 | 4.07 | 14 | 5000 (≈ 3600 µM) | 3.43 | -16.1 | 54 | – | – | metabolite_detected | 1 | 100 | Non-toxic | – | – | – | –
4 | CC(=O)O[C@H]1C(=O)[C@@]2(C)[C@H]([C@H](OC(=O)c3ccccc3)[C@]3(O)C[C@H](OC(=O)[C@H](OC(=O)NCCN4CCOCC4)[C@@H](NC(=O)c4ccccc4)c4ccccc4)C(C)=C1C3(C)C)[C@]1(OC(C)=O)CO[C@@H]1C[C@@H]2O | > 1000 | 2000 | – | > 1000 | > 1000 | > 1000 | 500 (≈ 495 µM) | – | – | – | – | – | – | – | – | – | Unstable | inactive | metabolite_notdetected | inactive
5 | CC(=O)O[C@H]1C(=O)[C@@]2(C)[C@H]([C@H](OC(=O)c3ccccc3)[C@]3(O)C[C@H](OC(=O)[C@H](OC(=O)CN4CCOCC4)[C@@H](NC(=O)c4ccccc4)c4ccccc4)C(C)=C1C3(C)C)[C@]1(OC(C)=O)CO[C@@H]1C[C@@H]2O | 12 | 400 | – | 49.2 | 3.49 | 22.9 | 100 (≈ 102 µM) | – | – | – | – | – | – | – | – | – | – | – | – | –
